For assay [1], the species on record is Bos taurus. Put plainly: Inhibition of calf thymus DNA topoisomerase 1-mediated relaxation of supercoiled pBR322 plasmid DNA by agarose gel electrophoresis. In short, it runs like this: (§1)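 Reaction contained 1 unit calf thymus topo I and supercoiled pBR322 in 35 mM Tris-HCl pH 8.0, 72 mM KCl, 5 mM MgCl2, 5 mM DTT, 5 mM spermidine and 0.1% BSA, with or without compound, at 37 °C. Products were run on 1% agarose in TBE at 5 V/cm, stained with ethidium bromide and photographed under UV. Supercoiled and relaxed bands were quantified from gel images.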

Another assay concerns A-431. The assay is described as follows: Cytotoxicity against human A431 cells after 72 hrs by MTT assay. The class given is functional, cell-based. To be noted: A-431, 72 h. A digest of the protocol:
(§2)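 Cells seeded at 5000/well and left to attach overnight, then given fresh medium containing compound over […] and incubated 72 h. Viability read by MTT: 4 h contact, crystals dissolved in DMSO over 60 min of shaking, absorbance at 545 nm. Untreated wells served as controls; DMSO at most 0.3%. Two plates with at least five parallel wells each; IC50 from fitted dose–response curves.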
Background: Formazan colour is commonly taken as a measure of viable cells.

The species named for assay [2] is Bos taurus. The assay is described as follows: Inhibition of calf thymus DNA topoisomerase 1-mediated relaxation of supercoiled pBR322 plasmid DNA at 1 ug/ml by agarose gel electrophoresis. In short, it runs like this:
as §1

Another assay relates to MCF7. The assay is described as follows: Cytotoxicity against human MCF7 cells after 72 hrs by MTT assay. The class given is functional, cell-based. The conditions noted are these: MCF7, 72 h. A digest of the protocol:
as §2

Another assay concerns HeLa. The assay is described as follows: Cytotoxicity against human HeLa cells after 72 hrs by MTT assay. Format: functional, cell-based. A digest of the protocol:
as §2

As usually defined, the inhibition is the percentage by which the read-out fell short of the control. By IC50 is commonly meant the concentration at which inhibition is half-maximal.

Active and inactive are the calls of the source. No cut-off for these calls is given here.

As to `Oc1ccccc1-c1nc2cc(Cl)ccc2[nH]1`, the inhibition entry was “Dose-dependent effect” in the assay filed under Bos taurus [1] and 99% in the assay listed under Bos taurus [2]. For the same compound, the IC50 in the assay with A-431 was 6.16 µM; with MCF7 it was 6.94 µM; with HeLa, 6.04 µM.
As for `CCN(CC)CCOc1ccccc1-c1nc2cc(Cl)ccc2[nH]1`, in the assay listed under Bos taurus [1], the inhibition result is “Dose-dependent effect”. The inhibition entry in the assay listed under Bos taurus [2] was “inactive”.
`c1ccc(-c2nc3ccccc3[nH]2)c(OCCN2CCCC2)c1`: the inhibition entry in the assay filed under Bos taurus [1] is “Dose-dependent effect”; in the assay listed under Bos taurus [2] it was 90.2%. For the same compound, the values for the IC50 in the assay with A-431, in the assay with MCF7 and in the assay with HeLa were greater than 30 µM, greater than 30 µM and 19.8 µM, respectively.
Turning to `c1ccc(-c2nc3ccccc3[nH]2)c(OCCN2CCOCC2)c1`, in the assay filed under Bos taurus [1], the inhibition result was “Dose-dependent effect”. Further, the inhibition entry in the assay filed under Bos taurus [2] is “inactive”.
For the compound `Oc1ccccc1-c1nc2ccccc2[nH]1`, the inhibition entry was “Dose-dependent effect” in the assay listed under Bos taurus [1] and 95.4% in the assay filed under Bos taurus [2]. Moreover, the IC50 in the assay on A-431 is greater than 30 µM; in the assay on MCF7, 16 µM; in the assay with HeLa it was 26.4 µM.
Turning to `Clc1ccc2[nH]c(-c3ccccc3OCCN3CCCC3)nc2c1`, the inhibition result in the assay filed under Bos taurus [1] is “Dose-dependent effect”. For the same compound, in the assay filed under Bos taurus [2], the inhibition entry is “inactive”.
In the same order, the values of `Clc1ccc2[nH]c(-c3ccccc3OCCN3CCCCC3)nc2c1` are “Dose-dependent effect” and “inactive”.
In the case of `COc1cccc2c1C(=O)c1c(O)c3c(c(O)c1C2=O)C[C@@](O)(C(=O)CO)C[C@@H]3O[C@H]1C[C@H](N)[C@H](O)[C@H](C)O1` [DOXORUBICIN], the IC50 with A-431 amounted to 0.19 µM; in the assay on MCF7 it was 0.31 µM; in the assay with HeLa it was 0.16 µM.
`Clc1ccc2[nH]c(-c3ccccc3OCCN3CCOCC3)nc2c1`: in the assay filed under Bos taurus [1], the inhibition result was “Dose-dependent effect”. For the same compound, the inhibition entry in the assay filed under Bos taurus [2] was “inactive”.
In the same order, the values of `c1ccc(-c2nc3ccccc3[nH]2)c(OCCN2CCCCC2)c1` are “Dose-dependent effect” and “inactive”.

(Values after ChEMBL document CHEMBL1158342, “Synthesis and biological activity evaluation of 1H-benzimidazoles via mammalian DNA topoisomerase I and cytostaticity assays” (Eur J Med Chem, 2009).)
